Reference: ChEMBL document CHEMBL1130190, “Thromboxane modulating agents. 3. 1H-imidazol-1-ylalkyl- and 3-pyridinylalkyl-substituted 3-[2-[(arylsulfonyl)amino]ethyl]benzenepropanoic acid derivatives as dual thromboxane synthase inhibitor/thromboxane receptor antagonists” (J Med Chem, 1997)

How the values were obtained:
[1] = biological target: T1, Thromboxane A2 receptor (Rattus norvegicus) (UniProt P34978); assay: Antagonist activity against TXA2 receptor measured by inhibition of U-46,619-induced contractions of rat aorta; type: functional, tissue-based
T1 sequence (whole entry): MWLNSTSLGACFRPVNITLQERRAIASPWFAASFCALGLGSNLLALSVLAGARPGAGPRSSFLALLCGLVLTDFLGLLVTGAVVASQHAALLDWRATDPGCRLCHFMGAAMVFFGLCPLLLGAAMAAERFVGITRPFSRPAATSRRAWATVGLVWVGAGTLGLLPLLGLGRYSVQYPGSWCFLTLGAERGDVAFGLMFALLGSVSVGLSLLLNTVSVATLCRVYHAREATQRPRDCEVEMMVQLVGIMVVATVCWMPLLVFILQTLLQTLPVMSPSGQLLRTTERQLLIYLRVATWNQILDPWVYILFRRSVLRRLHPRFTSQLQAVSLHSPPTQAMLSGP
In short: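 Spirally cut rat aortic strips held under 1 g resting tension for isometric recording in Krebs-bicarbonate at 37 °C, oxygenated, equilibrated 2 h. Primed with U46619 for 10 min, washed, and rested 1 h. Cumulative U46619 (1–100 nM) contraction curves were run before and after 15 min compound exposure (1 h for footnoted entries) at several concentrations. Antagonism was derived from the shifted curves.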

Thromboxane-A synthase = biological target: T2, Thromboxane-A synthase (Homo sapiens, UniProt P24557); assay: Activity against human platelet microsome Thromboxane synthase
T2 sequence (P24557 whole entry): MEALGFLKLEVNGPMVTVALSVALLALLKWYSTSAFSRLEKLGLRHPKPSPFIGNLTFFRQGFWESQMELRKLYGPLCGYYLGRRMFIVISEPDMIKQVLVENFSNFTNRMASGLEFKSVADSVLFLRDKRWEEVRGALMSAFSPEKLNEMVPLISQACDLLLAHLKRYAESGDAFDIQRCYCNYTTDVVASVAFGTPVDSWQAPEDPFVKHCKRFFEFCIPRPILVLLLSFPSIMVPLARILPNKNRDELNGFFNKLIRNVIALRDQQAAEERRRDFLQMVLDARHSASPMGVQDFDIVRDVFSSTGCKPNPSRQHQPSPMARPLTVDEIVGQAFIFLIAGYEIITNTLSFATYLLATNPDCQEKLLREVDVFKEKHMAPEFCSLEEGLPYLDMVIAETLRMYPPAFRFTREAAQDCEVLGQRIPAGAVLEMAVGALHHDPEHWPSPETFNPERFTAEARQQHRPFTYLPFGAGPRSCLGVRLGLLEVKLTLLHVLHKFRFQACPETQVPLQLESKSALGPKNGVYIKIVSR

pA2 [1] | IC50 (Thromboxane-A synthase) | Compound
7.81 | 43 nM | O=C(O)CCc1cc(CCNS(=O)(=O)C2CCCCC2)cc(Cc2cccnc2)c1
8.2 | – | O=C(O)CCn1cc(Cn2ccnc2)c2cc(NS(=O)(=O)c3ccc(F)cc3)ccc21
9.44 | – | O=C(O)CCc1cc(CCNS(=O)(=O)c2ccc(Br)cc2)cc(Cc2cccnc2)c1
10.2 | – | CC(c1cccnc1)c1cc(CCNS(=O)(=O)c2ccc(Cl)cc2)cc(CCC(=O)O)c1 (configuration not stated)
7.8 | 27 nM | O=C(O)CCc1cc(CCCS(=O)(=O)c2ccccc2)cc(Cc2cccnc2)c1
9.39 | – | O=C(O)CCc1cc(CCNS(=O)(=O)c2ccc(Cl)cc2)cc(Cc2cccnc2)c1
8.9 | 20 nM | O=C(O)CCc1cc(CCNS(=O)(=O)c2ccc(F)cc2)cc(Cc2cccnc2)c1
7.69 | 22 nM | CN(C)S(=O)(=O)NCCc1cc(CCC(=O)O)cc(Cc2cccnc2)c1
8 | 22 nM | O=C(O)CCc1cc(CCNS(=O)(=O)N2CCCC2)cc(Cc2cccnc2)c1
8.85 | – | O=C(O)CCn1cc(Cc2cccnc2)c2cc(NS(=O)(=O)c3ccc(F)cc3)ccc21
7.43 | 29 nM | CCN(CC)S(=O)(=O)NCCc1cc(CCC(=O)O)cc(Cc2cccnc2)c1
9.16 | – | Cc1c(Cc2cccnc2)c2cc(CCC(=O)O)ccc2n1CCNS(=O)(=O)c1ccc(F)cc1
7.96 | 22 nM | O=C(O)CCc1cc(CCNC(=O)c2ccccc2)cc(Cc2cccnc2)c1
9.07 | – | CC(O)(c1cccnc1)c1cc(CCNS(=O)(=O)c2ccc(Cl)cc2)cc(CCC(=O)O)c1 (configuration not stated)
7.71 | 29 nM | CCCS(=O)(=O)NCCc1cc(CCC(=O)O)cc(Cc2cccnc2)c1
7.81 | 43 nM | O=C(O)CCc1cc(CCNS(=O)(=O)N2CCCCC2)cc(Cc2cccnc2)c1
8.1 | 39 nM | CC(C)(C)CS(=O)(=O)NCCc1cc(CCC(=O)O)cc(Cc2cccnc2)c1
8.98 | 37 nM | Cc1ccc(S(=O)(=O)NCCc2cc(CCC(=O)O)cc(Cc3cccnc3)c2)cc1
< 6 | 48 nM | O=C(O)CCc1cc(CCS(=O)(=O)c2ccccc2)cc(Cc2cccnc2)c1
6.78 | 54 nM | CN(CCc1cc(CCC(=O)O)cc(Cc2cccnc2)c1)S(=O)(=O)c1ccc(Cl)cc1
8.8 | – | Cc1c(Cn2ccnc2)c2cc(CCC(=O)O)ccc2n1CCNS(=O)(=O)c1ccc(F)cc1
7.09 | – | O=C(O)COc1ccc(CCNS(=O)(=O)c2ccccc2)cc1
9.4 | – | O=C(O)CCc1cc(CCNS(=O)(=O)c2ccc(Cl)cc2)cc(Oc2cccnc2)c1
10 | – | C=C(c1cccnc1)c1cc(CCNS(=O)(=O)c2ccc(Cl)cc2)cc(CCC(=O)O)c1
8.54 | 38 nM | O=C(O)CCc1cc(CCNS(=O)(=O)c2ccc(Cl)cc2)cc(Cn2ccnc2)c1
8.32 | 38 nM | O=C(O)CCc1cc(CCNS(=O)(=O)Nc2ccc(Cl)cc2)cc(Cc2cccnc2)c1
7.89 | 18 nM | O=C(O)CCc1cc(CCNS(=O)(=O)c2ccccc2)cc(Cn2ccnc2)c1
8.8 | 45 nM | O=C(O)CCc1cc(CCNS(=O)(=O)c2ccccc2)cc(Cc2cccnc2)c1
8.71 | – | O=C(O)CCc1cccc(CCNS(=O)(=O)c2ccc(Cl)cc2)c1
9.06 | – | O=C(O)CCc1cc(CCNS(=O)(=O)c2ccccc2)cc(Oc2cccnc2)c1
